According to ChEMBL document CHEMBL1153723, “Cytotoxic effects of cardiac glycosides in colon cancer cells, alone and in combination with standard chemotherapeutic drugs” (J Nat Prod, 2009):
Active and inactive are the calls of the source. The calls are words filed in the database; no cut-off is given here.

Legend:
[1] = Cytotoxicity against human CC20 cells assessed as survival index at 10 uM after 72 hrs by FMCA method; type: functional; details: CC20, 72 h, read-out: Survival
Summary of the method: (§1)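 Library screen by FMCA at a final 10 µM (10 mM DMSO stocks diluted in PBS); 5000 cells/well, 72 h at 37 °C, then fluorescein diacetate for 50 min with fluorescence at 485/520 nm. Survival index is well fluorescence as % of control wells after blank subtraction. QC required signal/blank >10 and CV <30% in control and blank wells.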

HT-29 [2] = assay: Cytotoxicity against human HT-29 cells assessed as survival index at 10 uM after 72 hrs by FMCA method; type: functional; details: HT-29, 72 h, read-out: Survival; summary of the method: as §1
[3] = Cytotoxicity against human CC20 cells after 72 hrs by FMCA method relative to digoxin; type: functional
HCT-116 [4] = assay: Cytotoxicity against human HCT116 cells assessed as survival index at 10 uM after 72 hrs by FMCA method; type: functional; details: HCT-116, 72 h, read-out: Survival; summary of the method: as §1
HT-29 [5] = assay: Cytotoxicity against human HT-29 cells after 72 hrs by FMCA method relative to digoxin; type: functional
HCT-116 [6] = assay: Cytotoxicity against human HCT116 cells after 72 hrs by FMCA method relative to digoxin; type: functional
HT-29 [7] = assay: Cytotoxicity against human HT-29 cells after 72 hrs by FMCA method; type: functional, cell-based; details: HT-29, 72 h
Summary of the method: (§2)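 FMCA: cells seeded at 5000/well onto compound plates at nine concentrations (1:2 serial dilutions in PBS from DMSO solutions), in duplicate, for 72 h at 37 °C. Then washed, given fluorescein diacetate for 50 min at 37 °C, and fluorescence read at 485/520 nm. HT29 and CC20 were grown in DMEM, HCT116 in McCoy's 5A. IC50 from nonlinear regression of log concentration–effect curves; three independent experiments, mean ± SEM.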

[8] = Cytotoxicity against human CC20 cells after 72 hrs by FMCA method; type: functional, cell-based; details: CC20, 72 h; summary of the method: as §2
HCT-116 [9] = assay: Cytotoxicity against human HCT116 cells after 72 hrs by FMCA method; type: functional, cell-based; details: HCT-116, 72 h; summary of the method: as §2
[10] = Cytotoxicity against human colon cancer cells after 72 hrs by FMCA method; type: functional, cell-based; details: Primary cultures of tumor cells from patients
HeLa = assay: Inhibition of TNF-alpha-stimulated NF-kappaB translocation from cytoplasm to nucleus in human HeLa cells at 0.4 to 10 uM; type: functional, cell-based
Summary of the method: (§3)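 NF-κB activation high-content kit run per manufacturer: TNF-α-stimulated cells treated at 0.4, 2 and 10 µM (or 0.2, 1 and 5 µM). Cytoplasm-to-nucleus translocation of NF-κB quantified by automated imaging (ArrayScan). TNF-α and bortezomib served as controls.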

HT-29 [11] = assay: Inhibition of TNF-alpha-stimulated NF-kappaB translocation from cytoplasm to nucleus in human HT-29 cells at 0.4 to 10 uM; type: functional, cell-based; summary of the method: as §3
[12] = Inhibition of Na+/K+ ATPase relative to digoxin
MCF7 = assay: Inhibition of TNF-alpha-stimulated NF-kappaB translocation from cytoplasm to nucleus in human MCF7 cells at 0.4 to 10 uM; type: functional, cell-based; summary of the method: as §3

| SMILES | viability at 10 µM [1] [%] | viability at 10 µM (HT-29 [2]) [%] | Activity [3] | viability at 10 µM (HCT-116 [4]) [%] | Activity (HT-29 [5]) | Activity (HCT-116 [6]) | IC50 (HT-29 [7]) [nM] | IC50 [8] [nM] | IC50 (HCT-116 [9]) [nM] | IC50 [10] [nM] | inhibition (HeLa) | inhibition (HT-29 [11]) | Activity [12] | inhibition (MCF7) |
| --- | --- | --- | --- | --- | --- | --- | --- | --- | --- | --- | --- | --- | --- | --- |
| C[C@@H]1O[C@@H](O[C@H]2CC[C@]3(C=O)[C@H]4CC[C@]5(C)[C@@H](C6=CC(=O)OC6)CC[C@]5(O)[C@@H]4CC[C@]3(O)C2)[C@H](O)[C@H](O)[C@H]1O [CONVALLATOXIN] | 1 | 20 | 0.03 | 3 | 0.39 | 0.04 | 550 | < 40 | < 40 | – | – | – | – | – |
| CO[C@H]1C[C@H](O[C@H]2CC[C@]3(C=O)[C@H]4CC[C@]5(C)[C@@H](C6=CC(=O)OC6)CC[C@]5(O)[C@@H]4CC[C@]3(O)C2)O[C@H](C)[C@H]1O [CYMARIN] | 2 | 26 | – | 4 | – | – | – | – | – | – | – | – | – | – |
| C[C@@H]1CC[C@@]2(OC1)O[C@H]1[C@@H](O)[C@H]3[C@@H]4CC[C@H]5C[C@@H](O[C@@H]6O[C@H](CO)[C@H](O[C@@H]7O[C@H](CO)C(O)[C@H](O[C@@H]8OC[C@@H](O)[C@H](O)[C@H]8O)[C@H]7O[C@@H]7O[C@H](CO)[C@H](O)[C@H](O[C@@H]8O[C@H](CO)[C@@H](O)[C@H](O)[C@H]8O)[C@H]7O)[C@H](O)[C@H]6O)[C@H](O)C[C@]5(C)[C@H]4CC[C@]3(C)[C@H]1[C@@H]2C (some centres not stated) [DIGITONIN] | 88 | 74 | – | 62 | – | – | 5600 | 9600 | 8700 | – | – | – | – | – |
| C[C@H]1O[C@@H](O[C@H]2[C@@H](O)C[C@H](O[C@H]3[C@@H](O)C[C@H](O[C@H]4CC[C@@]5(C)[C@H](CC[C@@H]6[C@@H]5CC[C@]5(C)[C@@H](C7=CC(=O)OC7)CC[C@]65O)C4)O[C@@H]3C)O[C@@H]2C)C[C@H](O)[C@@H]1O [DIGITOXIN] | 2 | 28 | 1.71 | 4 | 2.91 | 2.74 | 4070 | 410 | 740 | 100 | inactive | inactive | 0.3 | inactive |
| C[C@H]1O[C@@H](O[C@H]2[C@@H](O)C[C@H](O[C@H]3[C@@H](O)C[C@H](O[C@H]4CC[C@@]5(C)[C@H](CC[C@@H]6[C@@H]5C[C@@H](O)[C@]5(C)[C@@H](C7=CC(=O)OC7)CC[C@]65O)C4)O[C@@H]3C)O[C@@H]2C)C[C@H](O)[C@@H]1O [DIGOXIN] | 1 | 24 | 1 | 4 | 1 | 1 | 1400 | 240 | 270 | 100 | inactive | inactive | 1 | inactive |
| CC(=O)O[C@H]1CC[C@@]2(C)[C@H](CC[C@@H]3[C@@H]2CC[C@]2(C)[C@@H](C4=CC(=O)OC4)[C@@H](OC(C)=O)C[C@]32O)C1 [GITOXIGENIN DIACETATE] | 2 | 40 | – | 17 | – | – | – | – | – | – | – | – | – | – |
| C[C@]12CC[C@H](O)C[C@H]1CC[C@@H]1[C@@H]2CC[C@]2(C)[C@@H](C3=CC(=O)OC3)[C@@H](O)C[C@]12O [GITOXIGENIN] | 54 | 81 | – | 63 | – | – | – | – | – | – | – | – | – | – |
